Assay results published in ChEMBL document CHEMBL1150353, “Development of novel antiatherogenic biaryls: design, synthesis, and reactivity” (2008).
The source made the active and inactive calls. No cut-off for these calls is given here.

Legend:
[1] = Antioxidant activity in HMEC1 cells assessed as inhibition of LDL oxidation at 10 uM after 6 hrs by TBARS assay relative to control; assay type: functional, Homo sapiens, HMEC-1; set-up: scale not given: the % may be the effect or the level left
Procedure, shortened: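 HMEC-1 (sparse proliferative) in serum-free RPMI-1640 with native LDL 100 µg apoB/mL and CuSO4 1 µM, 37 °C, 6 h; compounds added from DMSO (<0.1% final) at 10 µM just before oxidation, in duplicate. TBARS in medium measured fluorimetrically; expressed as % of TBARS with cells and no agent.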

HMEC-1 [2] = assay: Protection against oxidized LDL-induced cytotoxicity in HMEC1 cells assessed as residual cell viability after 24 hrs by MTT assay relative to control; assay type: functional, Homo sapiens
Procedure, shortened: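 HMEC-1 exposed 6 h at 37 °C to native LDL (100 µg apoB/mL) with 1 µM CuSO4 in serum-free RPMI, with or without agent (10 µM, DMSO <0.1%); toxicity of the cell-oxidized LDL read by MTT after 24 h, as % of unstimulated cells kept in fresh RPMI without LDL or antioxidant.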

HMEC-1 [3] = assay: Inhibition of 4-hydroxynonenal-induced carbonyl stress in HMEC1 cells assessed as prevention of increase in carbonylated protein level at 10 uM relative to control; assay type: functional, cell-based; details: Homo sapiens
Procedure, shortened: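 HMEC-1 were incubated overnight with 50 µM 4-HNE in FCS-free RPMI-1640 with the compound, then washed, scraped and pelleted. Protein was derivatized for 1 h at room temperature with 0.1% DNPH in 2 M HCl, precipitated with TCA, and washed with ethanol/ethyl acetate. It was dissolved in 8 M guanidine buffer (pH 7.4) and read at 365 nm. Results are % of unstimulated control, mean of four experiments.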

HMEC-1 [4] = assay: (§1) Cytoprotective activity against ultraviolet irradiation oxidized LDL-induced cytotoxicity in HMEC1 cells assessed as residual cell survival at 10 uM for 24 hrs by MTT assay relative to control; assay type: functional; details: Homo sapiens
Procedure, shortened: (§2)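 HMEC-1 were exposed to UV-C-oxidized LDL. LDL at 2 mg apoB/mL with 2 µmol/L CuSO₄ was irradiated for 2 h at 254 nm, then added to the medium at 200 µg apoB/mL together with the compound. MTT viability was read after 24 h, as % of unstimulated cells in LDL-free medium. Each value is the mean of four determinations.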

U-937 = assay: Inhibition of foam cell formation in LDL exposed human U937 cells assessed as accumulation of red O-stained lipid droplets at 10 uM for 14 hrs by nile red fluorescence assay; assay type: functional, cell-based
Procedure, shortened: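 U937 grown in RPMI with 10% FCS were used at subconfluence. They were incubated for 14 h in fresh RPMI containing native LDL (100 µg/mL), 1 µM CuSO₄ and agent (10 µM). Cells were fixed in 10% paraformaldehyde, stained with 0.5 µg/mL Nile Red, scraped and read fluorometrically (ex 460/em 550 nm). Parallel slides were stained with oil red O and hematoxylin and examined microscopically. Data are the mean of three experiments.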

[5] = as §1; assay type: functional, Homo sapiens, HMEC-1; procedure, shortened: as §2
HMEC-1 [6] = assay: Cytoprotective activity against ultraviolet irradiation oxidized LDL and 4-hydroxynonenal-induced cytotoxicity in HMEC1 cells assessed as cell survival at 10 uM after 24 hrs relative to control; assay type: functional, cell-based; details: Homo sapiens
Procedure, shortened: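 HMEC-1 were exposed to 4-HNE added directly to the medium, or to UV-oxidized LDL. For the oxidized LDL, LDL at 2 mg apoB/mL with 2 µmol/L CuSO₄ was irradiated with UV-C (254 nm) for 2 h and then added at 200 µg apoB/mL. Compounds were present during exposure. Viability was read by MTT after 24 h, as % of cells in LDL-free medium. Each value is the mean of four determinations.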

**Q.** For `COc1cc(/C=N/NC(=O)c2ccncc2)cc(-c2cc(/C=N/NC(=O)c3ccncc3)cc(OC)c2O)c1O`, which Activity [1] is on record?
**A.** 83%

**Q.** And the Activity (HMEC-1 [2])?
**A.** 13.5%

**Q.** What about the Activity (HMEC-1 [3]) of the same compound?
**A.** inactive

**Q.** For `CCOP(=O)(/C=C/c1cc(OC)c(O)c(-c2cc(/C=N/NC(=O)c3ccncc3)cc(OC)c2O)c1)OCC`, which Activity [1] is on record?
**A.** 67.5%

**Q.** What about the Activity (HMEC-1 [2]) of the same compound?
**A.** 31.2%

**Q.** Which Activity (HMEC-1 [4]) does the source give for `CCOP(=O)(/C=C/c1cc(OC)c(O)c(-c2cc(/C=N/Nc3nncc4ccccc34)cc(OC)c2O)c1)OCC.Cl` here?
**A.** Active

**Q.** What about the Activity [1] of the same compound?
**A.** 4.1%

**Q.** What about the Activity (HMEC-1 [2]) of the same compound?
**A.** 61.2%

**Q.** With `COc1cc(C=O)cc(-c2cc(C=O)cc(OC)c2O)c1O` as the compound, how does the Activity [1] read?
**A.** 86.2%

**Q.** And the Activity (HMEC-1 [2])?
**A.** 40.5%

**Q.** Which results are given for `CCOP(=O)(/C=C/c1cc(OC)c(O)c(-c2cc(/C=C/P(=O)(OCC)OCC)cc(OC)c2O)c1)OCC`?
**A.** Activity [1]: 67.4%; Activity (HMEC-1 [2]): 66%; Activity (U-937): Active

**Q.** What does the source list for `Cc1c(C)c2c(c(C)c1O)CC[C@@](C)(CCC[C@H](C)CCC[C@H](C)CCCC(C)C)O2` [ALPHA-TOCOPHEROL]?
**A.** Activity [1]: 55%; Activity (HMEC-1 [2]): 29%

**Q.** What does the source list for `COc1cc(/C=N/Nc2nncc3ccccc23)cc(-c2cc(/C=N/Nc3nncc4ccccc34)cc(OC)c2O)c1O.Cl`?
**A.** Activity [5]: 80%; Activity [1]: 2.8%; Activity (HMEC-1 [2]): 82%; Activity (U-937): Active; Activity (HMEC-1 [6]): Active; Activity (HMEC-1 [3]): Active

**Q.** Which results are given for `CCOP(=O)(/C=C/c1cc(OC)c(O)c(-c2cc(C=O)cc(OC)c2O)c1)OCC`?
**A.** Activity [1]: 67.5%; Activity (HMEC-1 [2]): 63.5%

**Q.** Which Activity [1] does the source give for `CC(C)(Sc1cc(C(C)(C)C)c(O)c(C(C)(C)C)c1)Sc1cc(C(C)(C)C)c(O)c(C(C)(C)C)c1` [PROBUCOL] here?
**A.** 10%

**Q.** What about the Activity (HMEC-1 [2]) of the same compound?
**A.** 92%
